From ChEMBL document CHEMBL3779787, “Amorfrutin C Induces Apoptosis and Inhibits Proliferation in Colon Cancer Cells through Targeting Mitochondria” (J Nat Prod, 2016)
Active and inactive are the calls of the source. The rule behind the calls is not given here.

Key:
[1] = Antiproliferative activity against human PC3 cells assessed as cellular DNA content after 72 hrs by CyQUANT NF fluorescence assay relative to control; assay type: functional, PC-3
Method in brief: (§1)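 Cells seeded at 750 (HT-29), 250 (PC-3) or 900 (T84, MCF7) cells/well, treated next day with concentration series for 72 h (HT-29, PC-3) or 96 h (T84, MCF7). Relative cell number from cellular DNA content by fluorescent DNA-binding dye. Variable-slope fit; efficiency = maximal inhibition (100% − Bottom) vs untreated; IC50 relative to the compound's own maximal efficiency.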

HT-29 [2] = test: Upregulation of p21/Cip1 expression in human HT-29 cells at 10 uM after 48 hrs by immunoblotting method; assay type: functional, cell-based
Method in brief: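 HT-29 cells exposed 48 h to 10 μM compound. Whole-cell protein lysates probed for cell-cycle modulators by immunoblotting.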

HT-29 [3] = test: Antiproliferative activity against human HT-29 cells assessed as cellular DNA content after 72 hrs by CyQUANT NF fluorescence assay; assay type: functional, cell-based; conditions: HT-29, 72 h; method in brief: as §1
HT-29 [4] = test: Antiproliferative activity against human HT-29 cells assessed as cellular DNA content after 72 hrs by CyQUANT NF fluorescence assay relative to control; assay type: functional; method in brief: as §1
T84 = test: Antiproliferative activity against human T84 cells assessed as cellular DNA content after 96 hrs by CyQUANT NF fluorescence assay; assay type: functional, cell-based; conditions: T84, 96 h; method in brief: as §1
HT-29 [5] = test: Downregulation of cyclin D3 expression in human HT-29 cells at 10 uM after 48 hrs by immunoblotting method; assay type: functional, cell-based
Method in brief: (§2)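 HT-29 exposed to 10 μM for 48 h; whole-cell lysates immunoblotted for the indicated proteins (total and cleaved PARP for the apoptosis line).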

HT-29 [6] = test: Downregulation of cyclin E2 expression in human HT-29 cells at 10 uM after 48 hrs by immunoblotting method; assay type: functional, cell-based; method in brief: as §2
HT-29 [7] = test: Downregulation of CDK2 expression in human HT-29 cells at 10 uM after 48 hrs by immunoblotting method; assay type: functional, cell-based; method in brief: as §2
HT-29 [8] = test: Downregulation of CDK4 expression in human HT-29 cells at 10 uM after 48 hrs by immunoblotting method; assay type: functional, cell-based; method in brief: as §2
HT-29 [9] = test: Induction of cell cycle arrest in human HT-29 cells assessed as accumulation at S phase at 10 uM by flow cytometry (reference value: 11%); assay type: functional
HT-29 [10] = test: Induction of apoptosis in human HT-29 cells assessed as increase in caspase 8 activity at 30 uM after 2 hrs by luminescent assay relative to control; assay type: functional
Method in brief: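 HT-29 cells exposed to compound 2 h; effector/initiator caspase enzymatic activity measured by luminescent assays, normalized to control treatment; means ± SEM, n = 4.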

HT-29 [11] = test: Induction of apoptosis in human HT-29 cells assessed as DNA fragmentation by measuring cytoplasmic BrdU-labeled DNA at 30 uM by ELISA; assay type: functional, cell-based
Method in brief: (§3)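 Cytosolic DNA by ELISA after 4 h treatment. BrdU method: cells (13 000/well) prelabelled with 10 μM BrdU for 2 days at 37 °C, unincorporated BrdU removed before treatment. Oligonucleosome method: 20 000 cells/well, 1 day at 37 °C. Cell-free background subtracted, normalized to vehicle; means ± SEM, n = 4.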

HT-29 [12] = test: Induction of apoptosis in human HT-29 cells assessed as DNA fragmentation by measuring cytoplasmic oligonucleosome level at 30 uM by ELISA; assay type: functional, cell-based; method in brief: as §3
HT-29 [13] = test: Induction of apoptosis in human HT-29 cells assessed as cleaved PARP level at 10 uM after 48 hrs; assay type: functional, cell-based; method in brief: as §2
HT-29 [14] = test: Induction of ROS generation in human HT-29 cells at 30 uM by CM-H2DCFDA staining-based fluorescence assay in presence of alpha-tocopherol; assay type: functional, cell-based
Method in brief: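 HT-29 (15 000 cells/well) loaded with 50 μM CM-H2DCFDA in PBS for 30 min at 37 °C, washed, then 60 min in phenol red-free DMEM/F-12. 30 μM compound added alone or with NAC 1 mM, GSH 2.5 mM, D3T 25 μM, α-tocopherol 50 μM or ascorbic acid 500 μM. Fluorescence 485/530 nm read kinetically at 37 °C for 22 h; area under curve; means ± SEM, n = 7.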

HT-29 [15] = test: Antiproliferative activity against human HT-29 cells assessed as cellular DNA content at 20 uM after 48 hrs by CyQUANT NF fluorescence assay in presence of 3H-1,2-dithiole-3-thione; assay type: functional, cell-based
Method in brief: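 HT-29 given concentration series of test compound with or without antioxidant (NAC 1 mM, GSH 2.5 mM, D3T 25 μM, α-tocopherol 50 μM, ascorbic acid 500 μM) for 48 h. Relative cell number from DNA-binding fluorescent dye; means ± SD, n = 4.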

HT-29 [16] = test: Induction of apoptosis in human HT-29 cells at 30 uM after 24 hrs by annexin V-FLUOS/propidium iodide staining-based flow cytometry in presence of ascorbic acid; assay type: functional, cell-based
Method in brief: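 HT-29 cells co-incubated 24 h with 30 μM compound and antioxidant: glutathione 2.5 mM, α-tocopherol 50 μM, or ascorbic acid 500 μM. Phosphatidylserine externalization measured by annexin V-FLUOS/propidium iodide staining and flow cytometry. Means ± SEM, n = 3.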

HT-29 [17] = test: Induction of apoptosis in human HT-29 cells assessed as mitochondrial membrane depolarization after 5 mins by JC-1 dye-based fluorescence assay; assay type: functional, cell-based; conditions: HT-29, 5 min
Method in brief: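 HT-29 (40 000 cells/well) treated with concentration series for 5 min at 37 °C, then JC-1 added for a further 10 min and washed. Red (560/590 nm) to green (485/520 nm) fluorescence ratio taken as ΔΨm; variable-slope fit for IC50; means ± SD, n = 4.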

HT-29 [18] = test: Increase in mitochondrial oxygen consumption in human HT-29 cells at 2 to 10 uM measured for 20 to 60 mins by time-resolved fluorescence assay; assay type: functional, cell-based
Method in brief: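 HT-29 at 80 000 cells/well in phenol red-free DMEM/F-12 with oxygen-sensitive lifetime probe, compound added, wells sealed with mineral oil. Time-resolved fluorescence at 37 °C, 90 s intervals for 150 min. Lifetime slope over 20–60 min expressed relative to untreated cells; means ± SEM, n = 8.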

[19] = Dissociation constant, pKa of the compound by UV metric method; assay type: physicochemical
Method in brief: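 UV-metric titration with 0.15 M KCl at 25 °C: pH 12.0–2.0 at 32–26 μM in methanol/water cosolvent, and pH 12.5–8.9 at 30–21 μM in water.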

HT-29 [20] = test: Induction of apoptosis in human HT-29 cells assessed as increase in phosphatidylserine externalization at 10 uM after 48 hrs by flow cytometry in presence of TNF-related apoptosis inducing ligand; assay type: functional, cell-based
Method in brief: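 HT-29 exposed 48 h to 10 μM compound, αFAS (10 ng/mL), TRAIL (30 ng/mL) or combinations. Phosphatidylserine externalization by annexin V flow cytometry. Expected combination effects from Bliss independence; means ± SEM, n = 4.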

In the case of `COc1c(CC=C(C)C)c(O)c(C(=O)O)c(CCc2ccccc2)c1CC=C(C)C`, the Efficacy [1] is reported as 95%, the Activity (HT-29 [2]) is reported as “Active” and the IC50 (HT-29 [3]) is reported as 8.1 µM. The Efficacy (HT-29 [4]) was 95%, the IC50 (T84) was 11 µM and the Activity (HT-29 [5]) was “Active”. For the same compound, the Activity (HT-29 [6]) was “Active”, the Activity (HT-29 [7]) was “Active” and the Activity (HT-29 [8]) was “Active”. For the same compound, the Activity (HT-29 [9]) was 2%, the “fold change (FC)” value (HT-29 [10]) was 3 and the Activity (HT-29 [11]) was “Active”. The Activity (HT-29 [12]) was “Active”, the Activity (HT-29 [13]) was “Active” and the Activity (HT-29 [14]) was “inactive”. The Activity (HT-29 [15]) was “Active”, the Activity (HT-29 [16]) was “Active” and the IC50 (HT-29 [17]) was 0.6 µM. For the same compound, the Activity (HT-29 [18]) was “Active”, the pKa [19] was 3.5 and the Activity (HT-29 [20]) was “Active”.
